High-throughput results deposited in PubChem BioAssay by several laboratories.
PostGolgi yeast = growth inhibition of a yeast mutant, post-Golgi transport screen; post-Golgi transport phenotypic cell assay; inhibition, % at 10 µM; actives 0.9% (n = 98,000); AID 739;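 note: yeast cells grown in 1536-well plates; yeast grown about 18 h at 30C before absorbance read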
E coli WT exp = blocks growth of wild type E. coli BW25113; OD600 absorbance; growth inhibition, % at 100 µM; actives 0.15% (n = 98,000); AID 710;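 active = growth inhibition above about 50% at one test dose, limit read from the data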;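 note: growth measured after 20 h incubation at 37 °C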
Cav3 T inh = blocks human Cav3.2 T-type calcium channel. Cav3.2-expressing cells, Fluo-4 calcium fluorescence FDSS; stronger effect = lower value. B-score at 10 µM. actives 4% (n = 100,000). AID 449739;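 active = single-dose well whose peak fluorescence ratio is a statistical outlier from its plate by either plate-standardised score or position-corrected B-score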
tolC growth inh = E. coli tolC mutant growth inhibition | actives 2.2% (n = 65,000) | E. coli BW25113 tolC mutant growth, OD615 | growth inhibition, % at 10 µM (by protocol);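 active = growth inhibition at or above a cutoff equal to the mean over every tested compound plus 3 SD, cut at about 60% in these data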;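 note: growth measured after 20 h incubation at 37 °C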
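Assay system: tolC-deleted E. coli BW25113. Medium: kanamycin-containing LB broth (50 µg/mL). Dosing: 10 µM final, single dose. Timing: bacterial growth with compound for 20 h at 37 °C. Detection: A615 absorbance measurement. Read-out basis: growth inhibition in percent.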
PostGolgi ctrl = inhibits growth of the yeast control strain; efflux-deficient yeast background strain, growth absorbance A615, 16 h; inhibition, % at 10 µM; actives 5% (n = 98,000); AID 738
* marks the source's active call; other numbers are inactive results; / = no result given. Sampled rows, rich in hits. Any-hit rate of the full collection: about 8.4%. Cut-off read from the data, not from the text of the source, unless noted: active = inhibition above about 30%; inactive = the rest.

SMILES	PostGolgi yeast	E coli WT exp	Cav3 T inh	tolC growth inh	PostGolgi ctrl
Clc1ccc2nc(N3CCNCC3)nc(-c3ccccc3)c2c1	24.9	55.0*	0.802	17.6	14.4
O=C(/C=C/c1cccc([N+](=O)[O-])c1)NCCN1CCOCC1	16.7	4.0	0.336	/	3.9
NC(=O)Nc1ccc(Oc2c(F)c(F)c(F)c(F)c2F)cc1	1.8	6.0	-1.19	5.2	10.7
CCCN(CCC)c1nc(NC2CCN(C(=O)OCC)CC2)nc(OC)n1	4.1	-9.0	-11.2*	80.8*	18.0
CSc1oc(-c2ccccc2)nc1S(=O)(=O)c1ccc(C)cc1	-7.9	-19.0	1.04	38.3	8.8
COCCOC(=O)C1=C(C)NC2=C(C(=O)CC(C)(C)C2)C1c1cc2c(cc1Br)OCO2 (stereo not drawn)	/	/	0.239	17.0	/
N#Cc1nc(COc2ccc(F)cc2)oc1N1CCN(Cc2ccccc2)CC1	-6.6	-13.0	/	65.1*	27.0
O=C(NCCCN1CCCCC1)C1(S(=O)(=O)c2ccc(Cl)cc2)CC1	5.7	0.0	/	-17.4	2.6
O=C(NCCNC(=O)c1cc(OCC(F)(F)F)ccc1OCC(F)(F)F)Nc1ccc(Cl)cc1	-8.1	6.0	-4.07*	/	2.4
CCOC(=O)CSc1nnc(CNc2ccc(Cl)cc2)n1-c1ccccc1	59.7*	4.0	-1.8	2.0	49.8*
Cn1cccc1Cc1nnc(SCC(=O)Nc2ccc3c(c2)OCCO3)n1-c1ccc(F)cc1	2.9	-13.0	-7.71*	9.4	13.5
Nc1c(C(=O)NCc2ccccc2)nnn1Cc1ccc(F)cc1	-1.8	1.0	-0.438	5.0	-2.6
O=C(CN(c1ccc(Cl)cc1)S(=O)(=O)c1ccccc1)N/N=C/c1ccco1	1.0	0.0	-5.98*	/	8.8
CCOC(=O)NCc1ccc(CNC(=O)OCC)cc1	14.0	5.0	-0.29	-12.9	8.6
COC(=O)C1=CN(c2cccc(C)c2)C=C(C(=O)OC)C1c1cc(OC)c(O)c([N+](=O)[O-])c1	-2.4	-10.0	-3.78	/	67.0*
COC(=O)[C@H](Cc1ccccc1)NC(=O)NCCC1=CCCCC1	-5.3	-10.0	-0.635	/	7.6
CC1(C)CC(=O)C=C(NCc2ccc(Cl)c(Cl)c2)C1	-3.5	-3.0	-0.616	/	5.3
N#Cc1cccc(NC(=O)N2CCC(c3nc4c(nnn4Cc4cccc(Cl)c4)c(=O)[nH]3)CC2)c1	10.7	-10.0	-0.0868	-8.8	8.4
CC(C)c1nc(NCC2CCCO2)c(C#N)c2c1COC(C)(C)C2 (stereo not drawn)	2.2	4.0	-3.46*	4.5	17.9
CN(C)c1cccc(C(=O)n2cc(C(=O)c3cc(F)ccc3O)cn2)c1	4.7	15.0	-3.93*	-4.5	8.2
CCOCCCNS(=O)(=O)c1ccc(OC)c(Cl)c1Cl	/	/	0.122	/	/
CCOc1ccc2[nH]c(=O)c(C(c3nnnn3Cc3ccco3)N3CCC(C)CC3)cc2c1 (stereo not drawn)	5.8	5.0	/	26.2	0.0
CCN(CC)CCn1nc(C)nc1-c1ccccc1O	40.4*	3.0	0.197	6.6	-5.8
Cc1ccc(C2CCN(C(=O)Nc3ccccc3)C2)cc1 (stereo not drawn)	6.7	14.0	-3.58	22.4	42.1*
CCOC(=O)c1c(NS(=O)(=O)Cc2ccccc2)sc2c1CCCC2	5.5	5.0	-4.21*	/	36.4*
SMILES	PostGolgi yeast	E coli WT exp	Cav3 T inh	tolC growth inh	PostGolgi ctrl
CCn1cc(SCC(=O)NCc2ccc3c(c2)OCO3)c2ccccc21	-5.0	4.0	-3.89*	16.8	35.9*
CN1/C(=C/C2CC(=O)NC2=O)C(C)(C)c2ccccc21 (stereo not drawn)	44.8*	-6.0	0.893	/	-0.5
Cc1ccc(NC(=O)NNc2cccc(Cl)n2)cc1	-11.1	-6.0	2.12	/	6.7
O=C1CN(C(=O)COC(=O)c2ccccc2NCc2ccco2)c2ccccc2N1	9.8	4.0	-3.8*	/	1.5
COc1ccc(S(=O)(=O)n2nc(OC(=O)c3c(-c4ccccc4Cl)noc3C)cc2N)cc1	-1.4	-8.0	-5.39*	30.8	11.0
CC(C)COc1ccc(CSCCNC(=S)Nc2ccccc2)cc1	-4.6	-14.0	-4.1*	/	19.1
COc1ccc(N(CC(=O)NCc2cccs2)S(=O)(=O)c2cccnc2)cc1	-7.3	6.0	1.25	-3.6	30.1*
CCc1nnc(NC(=O)c2ccc(S(=O)(=O)N3CCCCC3C)cc2)s1 (stereo not drawn)	0.2	-3.0	0.0725	2.4	1.4
CCOC(=O)N1CCC(NC(=O)C2CCN(S(=O)(=O)N3CCCC3)CC2)CC1	-8.9	1.0	-0.408	-15.7	3.7
COc1ccccc1-c1nnc2sc(COc3ccc(Cl)cc3)nn12	10.8	-10.0	-2.78*	69.3*	34.8*
O=C(Cc1cccs1)N(Cc1cccs1)C1(C(=O)NC2CCCC2)CCCCC1	-6.5	-4.0	-8.37*	/	17.9
COc1ccc(-n2c(C)cc(C(=O)Cn3c(NCCO)nc4ccccc43)c2C)cc1	10.6	5.0	-6.77*	25.0	19.2
COc1ccc(OC)c(/C(O)=C/C(=O)C(=O)Nc2cc(C)ccc2OC)c1	-5.8	-2.0	-5.55*	/	12.3
Cc1ccc(C)c(N=C2CCCN2Cc2ccccc2)c1C#N	/	/	-3.58	/	/
CCOC(=O)C1=C(C)N=C2SC(C)C(=O)N2C1c1ccc(OC(C)=O)c(OC)c1 (stereo not drawn)	0.5	-8.0	-1.97	6.1	46.8*
CCOC(=O)c1cc(C)n(S(=O)(=O)c2ccc(C)cc2)c1C	-7.1	13.0	-1.22	65.6*	0.8
c1ccc2nc(N3CCOCC3)cnc2c1	2.7	-3.0	/	/	6.1
COc1ccc(S(=O)(=O)Nc2ccc(F)c(F)c2)cc1Cl	10.8	24.0	-3.76	47.0	9.1
COc1ccc(N2CCN(C(=O)CCCSc3nc4ccccc4[nH]3)CC2)cc1	4.1	4.0	-0.362	/	24.7
CCCn1c(NC(=O)c2ccccc2)nc2ccccc21	-0.7	2.0	-0.864	54.9	39.5*
COc1cccc(-c2nnc(SCC(=O)Nc3ccc(S(N)(=O)=O)cc3)n2C)c1	-4.9	-10.0	-0.0411	-11.6	10.7
Oc1cccc2ccc(Nc3ccccn3)nc12	1.9	100.0*	0.947	1.8	14.6
CCC(C(=O)O/N=C(\N)c1ccccc1)c1ccccc1 (stereo not drawn)	3.1	4.0	-3.63*	/	6.9
O/N=C/c1cc(Br)ccc1OCc1ccccc1F	/	/	-1.63	/	/
COc1ccc(NC(=O)CN(C2CCCCC2)S(C)(=O)=O)cc1OC	-7.0	-1.0	0.784	-1.9	4.0
Cc1snc(S(=O)(=O)/C(C#N)=N/Nc2ccc(C(F)(F)F)cc2)c1C#N	-6.2	12.0	-6.4*	/	-1.6
CCOC(=O)C(C(C)=O)C(c1ccc(OCCC(C)C)cc1)C(C(C)=O)C(=O)OCC (stereo not drawn)	/	/	-2.94	/	/
COc1ccc(C(c2nnnn2C2CCCCC2)N2CCN(c3ccccc3)CC2)cc1 (stereo not drawn)	/	/	/	21.3	/
C[C@@H]1CC[C@]2(O[C@@H](CCO)C[C@@H](O)[C@@H]2O)O1	/	/	0.274	/	/
